Active and inactive are the calls of the source. The calls are words filed in the database; no cut-off is given here.
Assays:
[1] = tested on: Jurkat; assay: Photocytotoxicity against human Jurkat cells assessed as growth inhibition at 2.5 J/cm'2 irradiation for 30 mins followed by drug treated for 72 hrs by MTT assay; format: functional; details: light or radiation study
How it was run: (§1)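 Cells seeded at 5 × 10³ per well and pre-incubated 24 h. Drug dilutions in HBSS (pH 7.2, from DMSO stock) added for 30 min at 37 °C, then UV-A irradiation at the stated dose. Drug solution then replaced with culture medium and plates incubated 72 h. Viability by MTT; GI50 from concentration series.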

[2] = tested on: Jurkat; assay: Photocytotoxicity against human Jurkat cells assessed as growth inhibition at 1.25 J/cm'2 irradiation for 30 mins followed by drug treated for 72 hrs by MTT assay; format: functional; details: light or radiation study; how it was run: as §1
[3] = tested on: Jurkat; assay: Photocytotoxicity against human Jurkat cells assessed as reduction of cell survival at 0.5 uM measured 72 hrs post 2.5 J/cm'2 irradiation by MTT assay in the presence of vitamin E, NaN3, DABCO, DMTU and MANN; format: functional, cell-based
How it was run: (§2)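 Jurkat cells irradiated at 2.5 J/cm² with compound in HBSS together with a scavenger: vitamin E 60 µM, NaN₃ 10 mM, DABCO 1 mM, GSH 1 mM, DMTU 1 mM or mannitol 10 mM. Medium replaced after irradiation; viability by MTT 72 h later.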

[4] = tested on: HL-60; assay: Photocytotoxicity against human HL60 cells assessed as growth inhibition at 2.5 J/cm'2 irradiation for 30 mins followed by drug treated for 72 hrs by MTT assay; format: functional; details: HL-60, light or radiation study; how it was run: as §1
[5] = tested on: HL-60; assay: Photocytotoxicity against human HL60 cells assessed as growth inhibition at 1.25 J/cm'2 irradiation for 30 mins followed by drug treated for 72 hrs by MTT assay; format: functional; details: HL-60, light or radiation study; how it was run: as §1
[6] = tested on: MCF7; assay: Photocytotoxicity against human MCF7 cells assessed as growth inhibition at 3.75 J/cm'2 irradiation for 30 mins followed by drug treated for 72 hrs by MTT assay; format: functional; details: MCF7, light or radiation study; how it was run: as §1
[7] = tested on: MCF7; assay: Photocytotoxicity against human MCF7 cells assessed as growth inhibition at 2.5 J/cm'2 irradiation for 30 mins followed by drug treated for 72 hrs by MTT assay; format: functional; details: MCF7, light or radiation study; how it was run: as §1
[8] = tested on: A549; assay: Photocytotoxicity against human A549 cells assessed as growth inhibition at 3.75 J/cm'2 irradiation for 30 mins followed by drug treated for 72 hrs by MTT assay; format: functional; details: A549, light or radiation study; how it was run: as §1
[9] = tested on: A549; assay: Photocytotoxicity against human A549 cells assessed as growth inhibition at 2.5 J/cm'2 irradiation for 30 mins followed by drug treated for 72 hrs by MTT assay; format: functional; details: A549, light or radiation study; how it was run: as §1
[10] = tested on: LoVo; assay: Photocytotoxicity against human LoVo cells assessed as growth inhibition at 3.75 J/cm'2 irradiation for 30 mins followed by drug treated for 72 hrs by MTT assay; format: functional; details: light or radiation study; how it was run: as §1
[11] = tested on: LoVo; assay: Photocytotoxicity against human LoVo cells assessed as growth inhibition at 2.5 J/cm'2 irradiation for 30 mins followed by drug treated for 72 hrs by MTT assay; format: functional; details: light or radiation study; how it was run: as §1
[12] = tested on: A549; assay: Photocytotoxicity against human A549 cells assessed as inhibition of colony formation at 2.5 J/cm'2 irradiation after 1 to 2 weeks using crystal violet staining by optical microscopy; format: functional, cell-based
How it was run: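 A-549 cells (10 × 10³) plated in dishes. After 24 h, irradiated at 2.5 J/cm² with compound at varying concentrations. Medium replaced, then cultured 1–2 weeks with medium changes every 2–3 days. Stained with crystal violet; colonies of ≥50 cells counted visually. Expressed as % of untreated cells; mean ± SEM of three experiments.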

[13] = tested on: Jurkat; assay: Induction of apoptosis in human Jurkat cells assessed as reduction in alive cells using Annexin-V and propidium iodide staining at 1 to 2 uM measured 24 hrs post 2.5 J/cm'2 irradiation by flow cytometry analysis; format: functional, cell-based
How it was run: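 Jurkat cells irradiated (2.5 J/cm²) with compound at 1 or 2 µM. After 24 h, co-stained with Annexin V-FITC and PI and analysed by flow cytometry (excitation 488 nm; emission 525 and 585 nm). Mean of three independent experiments.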

[14] = tested on: Jurkat; assay: Induction of apoptosis in human Jurkat cells assessed as increase in cleaved caspase 3 level at 1 uM measured 24 hrs post 2.5 J/cm'2 irradiation by Western blot analysis; format: functional, cell-based
How it was run: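 Jurkat cells irradiated (2.5 J/cm²) with compound at 1 µM. At 24 h, cells washed in cold PBS and lysed on ice for 20 min. 20 µg protein run on 8–16% gradient gels and transferred to nitrocellulose. Probed with rabbit anti-caspase-3 and β-actin (1:1000, 2 h), then peroxidase anti-rabbit IgG; ECL detection.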

[15] = tested on: Jurkat; assay: Induction of apoptosis in human Jurkat cells assessed as reduction in mitochondrial potential at 1 to 2 uM using JC-1 staining measured 24 hrs post 2.5 J/cm'2 irradiation by FACS assay; format: functional, cell-based
How it was run: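 At 24 h after 2.5 J/cm² irradiation with compound at 1 or 2 µM, Jurkat cells were pelleted and resuspended in HBSS with 1 µM JC-1. After 10 min at 37 °C, fluorescence read at 530 and 590 nm by flow cytometry. Mean ± SEM, n=3.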

[16] = tested on: Jurkat; assay: Induction of apoptosis in human Jurkat cells assessed as ROS production at 1 to 2 uM using HE and DCFDA staining measured 24 hrs post 2.5 J/cm'2 irradiation by FACS assay; format: functional, cell-based
[17] = tested on: Jurkat; assay: Induction of apoptosis in human Jurkat cells assessed as lysosome death at 1 to 2 uM using acridine orange staining measured 24 hrs post 2.5 J/cm'2 irradiation by flow cytometry; format: functional, cell-based
[18] = tested on: Escherichia coli; assay: Induction of DNA damage in Escherichia coli pBR322 DNA measured at 7.5 J/cm'2 UV-A irradiation by neutral agarose electrophoresis
How it was run: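 pBR322 plasmid (100 ng) in 10 mM phosphate buffer pH 7.2 irradiated at 7.5 J/cm² UV-A with compound at a compound/DNA ratio of 3/1. Aliquots incubated at 37 °C with Fpg or Endo III. Run on 1% agarose in TAE at 70 V for 4 h; supercoiled, open circular and linear bands quantified.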

[19] = tested on: Jurkat; assay: Induction of lipid peroxidation in human Jurkat cells at 2 uM measured 24 hrs post 2.5 J/cm'2 irradiation by TBA assay; format: functional, cell-based
How it was run: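 TBA test for TBARS performed on supernatant medium and on cell lysates 24 h post-irradiation. Mean ± SEM of three experiments.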

[20] = tested on: Jurkat; assay: Photocytotoxicity against human Jurkat cells assessed as cell survival at 0.5 uM measured 72 hrs post 2.5 J/cm'2 irradiation by MTT assay in presence of lipophilic scavengers; format: functional, cell-based; how it was run: as §2
[21] = tested on: Jurkat; assay: Cytotoxicity against human Jurkat cells assessed as growth inhibition after 72 hrs by MTT assay; format: functional
[22] = tested on: HL-60; assay: Cytotoxicity against human HL60 cells assessed as growth inhibition after 72 hrs by MTT assay; format: functional; details: HL-60, 72 h
[23] = tested on: A549; assay: Cytotoxicity against human A549 cells assessed as growth inhibition after 72 hrs by MTT assay; format: functional; details: A549, 72 h
How it was run: (§3)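 Cells (5 × 10³ per well) pre-incubated 24 h at 37 °C, 5% CO₂, then exposed in the dark to serial concentrations diluted from DMSO stock into complete medium for 72 h at 37 °C. Viability read by MTT; GI50 derived. LoVo in Ham's F-12, MCF-7 and A-549 in DMEM, all with 10% FBS and penicillin/streptomycin.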

[24] = tested on: MCF7; assay: Cytotoxicity against human MCF7 cells assessed as growth inhibition after 72 hrs by MTT assay; format: functional; details: MCF7, 72 h; how it was run: as §3
[25] = tested on: LoVo; assay: Cytotoxicity against human LoVo cells assessed as growth inhibition after 72 hrs by MTT assay; format: functional; how it was run: as §3
[26] = tested on: Jurkat; assay: Photocytotoxicity against human Jurkat cells assessed as reduction of cell survival at 0.2 uM measured 72 hrs post 2.5 J/cm'2 irradiation by MTT assay in the presence of vitamin E, NaN3, DABCO, DMTU and MANN; format: functional, cell-based; how it was run: as §2
[27] = Induction of singlet oxygen generation measured after UV-A irradiation by RNO bleaching assay; format: physicochemical
How it was run: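 Compound (2.2 × 10⁻⁵ M), RNO (4 × 10⁻⁵ M) and imidazole (4 × 10⁻⁵ M) in phosphate buffer pH 7.3 irradiated with increasing UV-A doses. Absorbance read at 440 nm; reported as % RNO bleaching.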

[28] = Induction of superoxide anion generation measured after UV-A irradiation by NBT reduction assay; format: physicochemical
How it was run: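 Compound (10⁻⁵ M) with nitroblue tetrazolium (1.6 × 10⁻⁴ M) in carbonate buffer pH 10 irradiated with increasing UV-A doses. Absorbance at 560 nm followed as the superoxide read-out.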

[29] = tested on: MCF7; assay: Ratio of angelicin GI50 to compound GI50 for human MCF7 cells assessed as growth inhibition at 3.75 J/cm'2 irradiation for 30 mins followed by drug treated for 72 hrs by MTT assay; format: functional
How it was run: (§4)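 Cells were pre-incubated 30 min at 37 °C with drug in HBSS, irradiated, then drug replaced with medium. Ratio is angelicin GI50 divided by compound GI50.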

[30] = tested on: LoVo; assay: Ratio of angelicin GI50 to compound GI50 for human LoVo cells assessed as growth inhibition at 3.75 J/cm'2 irradiation for 30 mins followed by drug treated for 72 hrs by MTT assay; format: functional; how it was run: as §4

Row | Structure (SMILES) | GI50 [1] [µM] | GI50 [2] [µM] | GI50 [4] [µM] | GI50 [5] [µM] | GI50 [6] [µM] | GI50 [7] [µM] | GI50 [8] [µM] | GI50 [9] [µM] | GI50 [10] [µM] | GI50 [11] [µM] | Activity [12] | Activity [13] | Activity [14] | Activity [15] | Activity [16] | GI50 [21] [µM] | GI50 [22] [µM] | GI50 [23] [µM] | GI50 [24] [µM] | GI50 [25] [µM] | other results
1 | COc1ccc(-n2ncc3c2CCc2cc(S(=O)(=O)c4ccccc4)c(OC)nc2-3)cc1 | 0.64 | 1.15 | 0.72 | 5.29 | 1.18 | 2.53 | 1.52 | 4.02 | 0.53 | 3.56 | Dose-dependent effect | Active | inactive | Active | inactive | 12.5 | > 20 | > 20 | > 20 | > 20 | Activity [3]: inactive; Activity [17]: inactive; Activity [18]: inactive; Activity [19]: Active; Activity [20]: inactive
2 | COc1ccc(-n2ncc3c4nc(OC)c(S(=O)(=O)c5ccccc5)cc4ccc32)cc1 | 0.54 | 1.5 | 0.76 | 0.99 | 0.59 | 1.23 | 0.09 | 0.35 | 0.16 | 0.42 |  |  |  |  |  | > 20 | > 20 | > 20 | 16.2 | > 20 | 
3 | O=c1c(S(=O)(=O)c2ccccc2)cc2c(n1Cc1ccccc1)-c1cnn(-c3ccc(Cl)cc3)c1CC2 | 4.97 | > 20 | 7.17 | > 20 | 9.89 | > 20 | 6.64 | > 20 | 3.72 | 11.1 |  |  |  |  |  | 13.6 | 11.6 | > 20 | > 20 | > 20 | 
4 | Cn1c(=O)c(S(=O)(=O)c2ccccc2)cc2ccc3c(cnn3-c3ccc(Cl)cc3)c21 | 0.1 | 0.2 | 0.31 | 0.39 | 0.17 | 0.33 | 0.08 | 0.26 | 0.04 | 0.16 | Dose-dependent effect | Active | Active | Active | Active |  |  |  |  |  | Activity [26]: inactive; Activity [27]: Active; Activity [28]: Active; Activity [17]: Active; Activity [18]: inactive; Activity [19]: Active; Ratio IC50 [29]: 8; Ratio IC50 [30]: 27
5 | COc1nc2c(cc1S(=O)(=O)c1ccccc1)CCc1c-2cnn1-c1ccccc1Cl | 0.9 | 1.93 | 0.81 | 3.78 | 1.59 | 3.13 | 4.8 | 14.3 | 1.78 | 5.73 |  |  |  |  |  | 9.8 | 7.17 | > 20 | > 20 | > 20 | 
6 | COc1nc2c(cc1S(=O)(=O)c1ccccc1)CCc1c-2cnn1-c1ccccc1 | 0.71 | 3.65 | 0.79 | 2.83 | 1.84 | 2.47 | 2.89 | 7.56 | 1.1 | 3.14 |  |  |  |  |  | 12.1 | > 20 | > 20 | > 20 | > 20 | 
7 | COc1ccc(-n2ncc3c4[nH]c(=O)c(S(=O)(=O)c5ccccc5)cc4ccc32)cc1 | > 20 | > 20 | > 20 | > 20 | > 20 | > 20 | 4.26 | 5.39 | > 20 | > 20 |  |  |  |  |  | > 20 | > 20 | 6.56 | 8.36 | > 20 | 
8 | COc1nc2c(cc1S(=O)(=O)c1ccccc1)CCc1c-2cnn1-c1ccc(Cl)cc1 | 0.43 | 0.72 | 0.48 | 4.03 | 1.69 | 7.09 | 1.49 | 5.28 | 0.73 | 5.53 | Dose-dependent effect | Active | inactive | Active | inactive | 11.3 | > 20 | > 20 | > 20 | > 20 | Activity [17]: inactive; Activity [18]: inactive; Activity [19]: Active; Activity [20]: inactive

Source: ChEMBL document CHEMBL3616466, “Pyrazolo[3,4-h]quinolines promising photosensitizing agents in the treatment of cancer” (Eur J Med Chem, 2015)
